Screening data as filed in PubChem.
hIAP inh: human IAP inhibition; actives 0.12% (n = 330,000); purified IAP, CDP-Star luminescence, 30 min; inhibition, % at 10 µM; AID 2544; P09923;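 active = inhibition reaching a set limit with compound at 10 µM in the primary screen, cut at about 35% in these data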
Target sequence (P09923 whole entry, looked up): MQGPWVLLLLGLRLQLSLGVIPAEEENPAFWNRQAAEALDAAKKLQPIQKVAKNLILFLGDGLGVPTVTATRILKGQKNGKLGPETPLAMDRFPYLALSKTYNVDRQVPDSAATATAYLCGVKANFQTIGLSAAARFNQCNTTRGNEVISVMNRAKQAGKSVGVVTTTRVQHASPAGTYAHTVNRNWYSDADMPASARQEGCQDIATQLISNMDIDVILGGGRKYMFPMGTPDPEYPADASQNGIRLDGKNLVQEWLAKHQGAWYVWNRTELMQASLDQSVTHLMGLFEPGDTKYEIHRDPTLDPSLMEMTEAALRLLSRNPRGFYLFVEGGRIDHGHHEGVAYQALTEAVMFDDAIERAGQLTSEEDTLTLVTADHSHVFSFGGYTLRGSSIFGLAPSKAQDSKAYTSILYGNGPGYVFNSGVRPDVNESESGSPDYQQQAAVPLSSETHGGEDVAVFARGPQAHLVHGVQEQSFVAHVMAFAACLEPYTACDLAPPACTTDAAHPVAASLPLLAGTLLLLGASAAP
bIAP act: increases bovine intestinal alkaline phosphatase activity; activation factor at 20 µM; purified bovine IAP, CDP-star luminescence, 30 min; hits give high values; fold of DMSO-control signal, blank-subtracted; actives 0.17% (n = 200,000); AID 1016;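 active = activation factor of 2 or more at 20 µM, a signal rise over negative controls twice the positive control's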
mIAP act: mouse IAP activation | actives 0.24% (n = 330,000) | activation factor at 10 µM | AID 2805 | muIAP, CDP-Star luminescence, 30 min; hits give high values; 1 = vehicle-only enzyme signal, 0 = enzyme-free wells;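 active = activation factor of at least 2 at 20 µM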
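Assay system: mouse IAP enzyme; Reagent: CDP-Star chemiluminescent phosphatase substrate; Compound: DMSO-dissolved test compounds; Incubation: 30 min, room temperature; Technique: luminescence from enzymatic CDP-Star hydrolysis; Controls: DMSO-only wells and no-enzyme negative control.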
mIAP inh: blocks mouse intestinal alkaline phosphatase | purified mouse IAP, CDP-Star luminescence, 30 min | actives 0.2% (n = 330,000) | inhibition, % at 10 µM;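 active = inhibition of at least 40% at 10 µM in the primary screen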
bIAP inh: blocks bovine intestinal alkaline phosphatase activity; purified bovine IAP, CDP-star luminescence, 30 min; 190,000 tested, under 10 active; inhibition, % at 20 µM;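 active = over 50% inhibition of intestinal alkaline phosphatase at 20 µM in the single-dose screen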
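Assay system – bovine IAP enzyme · Quantity – bovine IAP at 1/65,000,000 final dilution · Detection – CDP-star luminescence signal · Times – 30 min reaction at room temperature · Also added – CDP-star substrate at 30 µM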
hIAP activ: human IAP activation; purified human IAP, CDP-Star luminescence, 30 min; hits give high values; 1 = vehicle-only enzyme, 0 = enzyme-free background; activation factor at 10 µM; actives 0.16% (n = 330,000); AID 2524;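 active = activation factor of the enzyme at least 2-fold when tested at 20 µM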
hIAP act confirm: human IAP activation confirmation; purified IAP, CDP-Star luminescence, 30 min; hits give low values; shares compounds with hIAP activ; activation (%Activity, negative = activation), % at 8.3 µM; actives 10% (n = 880);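 active = at least twofold enzyme activation in any of six single-dose repeats, which the averaged readout prints as negative percent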
mIAP inh conf: mouse IAP inhibition confirmation. AID 434971. purified mouse IAP, CDP-Star luminescence, 30 min. inhibition, % at 10 µM. shares compounds with mIAP inh. actives 4.7% (n = 11,000);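 active = inhibition of at least 40% at 10 µM in either of the two replicates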
Of the large screens only hits and unclear results are named; the others gave an inactive call (follow-up assays come after a bar, where shown). This is a sample that favours compounds with a hit; in the whole collection about 0.72% have one here.

O=C(Nc1cccc(Cl)c1)OC1CN2CCC1CC2 (configuration not stated)	mIAP act 4.4 (no result: bIAP act, bIAP inh)
NS(=O)(=O)c1ccc(-c2ccc(C=C3C(=O)NC(=S)NC3=O)o2)cc1	mIAP inh 78 (no result: bIAP act, bIAP inh) | mIAP inh conf 72
CCC(=NCCCn1ccnc1)c1c(O)n(-c2ccc(OC)cc2)c(=O)[nH]c1=O	none (no result: bIAP act, bIAP inh)
COc1ccc(C(O)CNC(C)C)c(F)c1OC (configuration not stated)	none (no result: bIAP act, bIAP inh)
COc1ccc(OC)c(N2C(=O)NC(=O)/C(=C\c3ccc([N+](=O)[O-])s3)C2=O)c1	none
Cc1ccc(CN2C3CCCC2CC(NC(=S)NCc2ccccc2)C3)cc1 (configuration not stated)	bIAP act 4.2, mIAP act 4.5 | mIAP inh conf inactive
COC(=O)Cn1cc(/C=C2\C(=O)NC(=O)N(c3ccccc3)C2=O)c2ccccc21	hIAP inh 37 (no result: bIAP act, bIAP inh) | hIAP act confirm inactive
COC(=O)C1=C(c2cccc(OCc3ccccc3)c2)C[C@@H]2CC[C@H]1N2C(=O)NCc1ccc2[nH]ccc2c1	none (no result: bIAP act, bIAP inh)
CCN(CC)c1ccc(/C=C2/C(=O)NC(=O)N(CC3CCCO3)C2=O)cc1 (configuration not stated)	none
O=C1NC(=O)N(c2ccccc2)C(=O)/C1=C\c1ccc([N+](=O)[O-])o1	mIAP inh 47 (no result: bIAP act, bIAP inh) | mIAP inh conf 59
O=C(O)Cn1cc(/C=C2\C(=O)NC(=O)N(Cc3ccco3)C2=O)c2ccccc21	mIAP inh 57 | mIAP inh conf 58
CN1C(=O)NC(=O)/C(=C/c2ccc([N+](=O)[O-])o2)C1=O	mIAP inh 42 (no result: bIAP act, bIAP inh) | mIAP inh conf 42
CCN(CC)S(=O)(=O)c1ccc(C(=O)NC2CN3CCC2CC3)cc1 (configuration not stated)	none (no result: bIAP act, bIAP inh)
CO[C@@H]1C=CC23c4cc5c(cc4CO[C@]2(O)CN(C)[C@H]3C1)OCO5 (some centres not stated)	none (no result: bIAP act, bIAP inh)
Cc1ccc(OC(F)F)c(N2C(=O)C3C4CCC(O4)C3C2=O)c1 (configuration not stated)	none (no result: bIAP act, bIAP inh)
CNS(=O)(=O)c1ccc(-c2ccc(C=C3C(=O)NC(=O)NC3=O)o2)cc1	none (no result: bIAP act, bIAP inh)
CC(C)(C)c1cc(C=C(C#N)C#N)cc(C(C)(C)C)c1O	none (no result: bIAP act, bIAP inh)
CCN(CC)c1ccc(/C=C2\C(=O)NC(=O)N(Cc3ccco3)C2=O)cc1	mIAP inh 49 | mIAP inh conf 53
CCN1C(=O)C(=Cc2ccc(C)s2)C(=O)N(CC)C1=S	none
COc1ccc(-c2nn(CCC#N)cc2C(=O)NCc2ccccc2)cc1[N+](=O)[O-]	none (no result: bIAP act, bIAP inh)
CN1C(=O)C(=Cc2ccc(N3CCCCCC3)o2)C(=O)N(C)C1=S	mIAP inh 43
O=C1NC(=O)N(c2ccccc2)C(=O)/C1=C\c1ccc([N+](=O)[O-])s1	mIAP inh 41 (no result: bIAP act, bIAP inh) | mIAP inh conf 53
O=C1NC(=O)N(Cc2ccc(F)cc2)C(=O)/C1=C\C=C\c1ccco1	mIAP inh 59 (no result: bIAP act, bIAP inh) | mIAP inh conf 61
CC(C)(O)/C=C/C(=O)[C@](C)(O)C1[C@H](O)C[C@@]2(C)C3CC=C4C(C[C@H](O)[C@@H](O)C4(C)C)[C@]3(C)C(=O)C[C@]12C (some centres not stated)	none (no result: bIAP act, bIAP inh)
O=c1ccc2cc(O[C@@H]3O[C@@H](CO)[C@H](O)[C@@H](O)[C@@H]3O)c(O)cc2o1	none (no result: bIAP act, bIAP inh)
O=C1NC(=S)NC(=O)C1=Cc1ccc(Br)s1	mIAP inh 60 (no result: bIAP act, bIAP inh) | mIAP inh conf 76
Cc1ccc(/C=C2/C(=O)NC(=O)N(C)C2=O)cc1	none
CN1C(=O)NC(=O)/C(=C\c2ccc([N+](=O)[O-])o2)C1=O	mIAP inh 44 | mIAP inh conf 56
Nc1ncc([N+](=O)[O-])s1	mIAP inh 43 (no result: bIAP act, bIAP inh)
NS(=O)(=O)c1ccc(-c2ccc(C=C3C(=O)NC(=O)NC3=O)o2)cc1	mIAP inh 64 (no result: bIAP act, bIAP inh)
O=C1NC(=O)N(Cc2ccccc2)C(=O)/C1=C\c1ccco1	none
N#CC(C#N)=Cc1ccc(O)c(O)c1	mIAP inh 46 (no result: bIAP act, bIAP inh) | mIAP inh conf 66
Cn1cccc1C1CCCN1CC(=O)Nc1ccc(C#N)c(Cl)c1 (configuration not stated)	none (no result: bIAP act, bIAP inh)
CN1C(=O)NC(=O)/C(=C/c2ccc([N+](=O)[O-])s2)C1=O	mIAP inh 46 (no result: bIAP act, bIAP inh) | mIAP inh conf 45
